Measured values published in ChEMBL document CHEMBL2390881, “Identification of M. tuberculosis thioredoxin reductase inhibitors based on high-throughput docking using constraints” (J Med Chem, 2013).

Columns and labels:
[1] = target: T1, Thioredoxin reductase (Mycobacterium tuberculosis) (UniProt P9WHH1); test: Inhibition of Mycobacterium tuberculosis TrxR at 5 uM after 10 mins by microplate reader analysis
T1 sequence (whole entry): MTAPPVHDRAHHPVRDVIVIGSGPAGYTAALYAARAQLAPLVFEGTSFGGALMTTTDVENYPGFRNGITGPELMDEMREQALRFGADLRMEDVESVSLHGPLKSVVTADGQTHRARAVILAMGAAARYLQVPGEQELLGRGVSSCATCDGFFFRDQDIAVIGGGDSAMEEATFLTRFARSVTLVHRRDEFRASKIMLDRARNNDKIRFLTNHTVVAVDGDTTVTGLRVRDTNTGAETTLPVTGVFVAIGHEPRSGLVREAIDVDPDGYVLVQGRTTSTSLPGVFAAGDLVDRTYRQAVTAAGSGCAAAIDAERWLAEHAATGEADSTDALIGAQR
Method in brief: (§1)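 MtTrxR, MtTrxB and MtTPx from M. tuberculosis, expressed in E. coli. Enzyme preincubated 10 min at 25 °C with 10 μM MtTrxB, 5 μM MtTPx, 225 μM NADPH and 0.06-45 μM compound in 50 mM HEPES pH 7.4, 1 mM EDTA. Started with 73 μM t-butylhydroperoxide. Initial NADPH oxidation rate read at 340 nm, 25 °C. Triplicates, outliers removed. IC50 by four-parameter fit, mean of ≥3 assays.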

[2] = target: T1, Thioredoxin reductase (Mycobacterium tuberculosis); test: Inhibition of Mycobacterium tuberculosis TrxR at 1.67 uM after 10 mins by microplate reader analysis; method in brief: as §1
Thioredoxin reductase = target: T2, Thioredoxin reductase (Mycobacterium tuberculosis, UniProt P9WHH1); test: Inhibition of Mycobacterium tuberculosis TrxR after 10 mins by microplate reader analysis; method in brief: as §1
T2 sequence (P9WHH1 whole entry): T1 sequence (whole entry)

[3] = target: Thioredoxin reductase (Homo sapiens) (UniProt Q16881+Q9NNW7+Q86VQ6); test: Inhibition of human TrxR at 100 uM by spectrophotometry; format: protein assay
Method in brief: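 Human placenta TrxR1 (2.8 nM final) with 200 μM NADPH in 100 mM potassium phosphate, 2 mM EDTA, pH 7.4. Inhibitor added up to 100 μM final, then reaction started with 3 mM DTNB. Absorbance followed at 412 nm at 25 °C against inhibitor-free control. At least three independent experiments; apparent activation scored as no inhibition.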

[4] = Selectivity index, ratio of IC50 for human TrxR to IC50 for Mycobacterium tuberculosis TrxR
Method in brief: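 Estimated from HsTrxR inhibition at 100 μM (DTNB assay) and the MtTrxR IC50, assuming that ≤10% HsTrxR inhibition at 100 μM reflects an IC50 of >300 μM.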

[5] = target: T1, Thioredoxin reductase (Mycobacterium tuberculosis); test: Inhibition of Mycobacterium tuberculosis TrxR at 45 uM after 10 mins by microplate reader analysis; method in brief: as §1
[6] = target: T1, Thioredoxin reductase (Mycobacterium tuberculosis); test: Inhibition of Mycobacterium tuberculosis TrxR at 15 uM after 10 mins by microplate reader analysis; method in brief: as §1

Work on `Nc1ccc(N2CCCCC2)cc1` yielded an inhibition [1] of 17%, an inhibition [2] of 9.5% and an IC50 (Thioredoxin reductase) of 33.4 µM. For the same compound, the inhibition [3] was 0%, the Ratio IC50 [4] was > 10 and the inhibition [5] was 55%. For the same compound, the inhibition [6] was 35.7%.

In the case of `COc1ccc2nc(C)cc(Nc3ccc(O)cc3)c2c1`, the inhibition [1] is reported as 36%, the inhibition [2] is reported as 25.6% and the IC50 (Thioredoxin reductase) is reported as 12.5 µM. For the same compound, the inhibition [3] was 31.6%, the Ratio IC50 [4] was > 8 and the inhibition [5] was 68%. The inhibition [6] was 51.6%.

In the case of `Fc1cccc(Cl)c1CNc1ccc(N2CCCCC2)cc1`, the inhibition [1] is reported as 41.7%, the inhibition [2] is reported as 30% and the IC50 (Thioredoxin reductase) is reported as 15.3 µM. For the same compound, the inhibition [3] was 4.6%, the Ratio IC50 [4] was > 10 and the inhibition [5] was 58.7%. It also gave an inhibition [6] of 51.7%.

`O=C(CCCCc1ccccc1)Nc1ccc(N2CCC(NCCn3cccn3)CC2)cc1` gave an inhibition [1] of 14.7%, an inhibition [2] of 12.3% and an inhibition [5] of 24%. The inhibition [6] was 17.5%.

For `O=C(COc1ccccc1)Nc1ccc(N2CCC(NCc3cccc(-n4cccn4)c3)CC2)cc1`, the inhibition [1] was 16.9%, the inhibition [2] was 11.2% and the inhibition [5] was 22.1%. The inhibition [6] was 18.2%.

With `Nc1nc(-c2cc3ccc(O)cc3oc2=O)cs1` the inhibition [1] was 17.3%, the inhibition [2] was 10.6% and the IC50 (Thioredoxin reductase) was 100 µM. For the same compound, the inhibition [3] was 0%, the Ratio IC50 [4] was > 3 and the inhibition [5] was 36.4%. The inhibition [6] was 19.7%.

With `CSCCNC1CCN(c2ccc(NC(=O)CCCCc3ccccc3)cc2)CC1` the inhibition [1] was 29.7%, the inhibition [2] was 27% and the IC50 (Thioredoxin reductase) was 100 µM. For the same compound, the inhibition [3] was 0%, the Ratio IC50 [4] was > 3 and the inhibition [5] was 28%. The inhibition [6] was 33.7%.

Compound `NC1=C(c2nc(-c3ccccc3)cs2)C(=O)CN1c1ccc(S(N)(=O)=O)cc1` has an inhibition [1] of 9.9%, an inhibition [2] of 8.4% and an IC50 (Thioredoxin reductase) of 200 µM. The inhibition [3] was 0%, the Ratio IC50 [4] was > 2 and the inhibition [5] was 25%. The inhibition [6] was 12.8%.

For `CC(c1c[nH]nc1-c1ccccc1)N1CCC(CCC(=O)Nc2ccccc2)CC1` (stereo not given), the inhibition [1] was 38%, the inhibition [2] was 29.7% and the IC50 (Thioredoxin reductase) was 15 µM. The inhibition [3] was 0%, the Ratio IC50 [4] was > 20 and the inhibition [5] was 29.8%. It also gave an inhibition [6] of 34.3%.

In the case of `C=CCc1cccc(/C=N/NC(=O)CCC2C(=O)NN=C2C)c1O` (stereo not given), the inhibition [1] is reported as 31%, the inhibition [2] is reported as 31.7% and the inhibition [3] is reported as 0%. The Ratio IC50 [4] was > 10, the inhibition [5] was 26% and the inhibition [6] was 31.7%.

With `c1ccc2sc(CNc3ccc(N4CCCCC4)cc3)nc2c1` the inhibition [1] was 39.7%, the inhibition [2] was 24% and the IC50 (Thioredoxin reductase) was 15.8 µM. The inhibition [3] was 17.1%, the Ratio IC50 [4] was > 10 and the inhibition [5] was 67%. It also gave an inhibition [6] of 44.4%.

Work on `O=C(O)[C@H](Cc1cc2ccccc2[nH]1)NCc1c[nH]c2ccccc12` yielded an inhibition [1] of 31.7%, an inhibition [2] of 26.7% and an IC50 (Thioredoxin reductase) of 30 µM. The inhibition [3] was 10.4%, the Ratio IC50 [4] was > 10 and the inhibition [5] was 31%. The inhibition [6] was 43.3%.

For `O=C(Nc1ccc(N2CCC(NCCOc3cccnc3)CC2)cc1)c1cnccn1`, the inhibition [1] was 12%, the inhibition [2] was 5% and the inhibition [6] was 16.3%.
